Laboratory results as given in ChEMBL document CHEMBL4049458, “Structure-Based Optimization of Thiophene[3,2-d]pyrimidine Derivatives as Potent HIV-1 Non-nucleoside Reverse Transcriptase Inhibitors with Improved Potency against Resistance-Associated Variants” (J Med Chem, 2017).

Key:
[1] = Selectivity index, ratio of CC50 for human MT4 cells to EC50 for reverse transcriptase F227L/V106A double mutant in human MT4 cells infected HIV1 3B
[2] = Fold resistance, ratio of EC50 for reverse transcriptase F227L/V106A double mutant in human MT4 cells infected HIV1 3B to EC50 for wild type HIV1 3B harboring reverse transcriptase infected in human MT4 cells; format: functional
In short: (§1)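 MT-4 cells at 6 × 10^5 cells/mL were infected with WT HIV-1 IIIB or RT-mutant strains at 100−300 CCID50, with 5-fold serial compound dilutions in triplicate wells. After 5 days, viability was read by MTT reduction at 540 and 690 nm, using the median OD of three wells. […] Fold resistance is mutant EC50 divided by WT EC50.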

[3] = Selectivity index, ratio of CC50 for human MT4 cells to EC50 for reverse transcriptase Y188L mutant in human MT4 cells infected HIV1 3B
[4] = Fold resistance, ratio of EC50 for reverse transcriptase Y188L mutant in human MT4 cells infected HIV1 3B to EC50 for wild type HIV1 3B harboring reverse transcriptase infected in human MT4 cells; format: functional; in short: as §1
[5] = Fold resistance, ratio of EC50 for reverse transcriptase L100I mutant in human MT4 cells infected HIV1 3B to EC50 for wild type HIV1 3B harboring reverse transcriptase infected in human MT4 cells; format: functional; in short: as §1
[6] = Inhibition of recombinant wild type HIV1 3B reverse transcriptase infected in human MT4 cells assessed as decrease in biotin-dUTP incorporation after 1 hr; format: cell-based; settings: Human immunodeficiency virus 1, 3B, MT4, 1 h
In short: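 Recombinant HIV-1 RT assayed with a kit ELISA. Enzyme, reconstituted template and nucleotides (DIG-dUTP, biotin-dUTP, dTTP) were incubated in incubation buffer with or without inhibitor for 1 h at 37 °C. Product was captured on streptavidin plates for 1 h at 37 °C, then anti-DIG-POD was added for 1 h at 37 °C, followed by ABTS. Read at OD405.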

[7] = Fold resistance, ratio of EC50 for reverse transcriptase K103N/Y181C double mutant in human MT4 cells infected HIV1 RES056 to EC50 for wild type HIV1 3B harboring reverse transcriptase infected in human MT4 cells; format: functional; in short: as §1
[8] = Selectivity index, ratio of CC50 for human MT4 cells to EC50 for reverse transcriptase Y181C mutant in human MT4 cells infected HIV1 3B
[9] = Fold resistance, ratio of EC50 for reverse transcriptase E138K mutant in human MT4 cells infected HIV1 3B to EC50 for wild type HIV1 3B harboring reverse transcriptase infected in human MT4 cells; format: functional; in short: as §1
[10] = Selectivity index, ratio of CC50 for human MT4 cells to EC50 for reverse transcriptase E138K mutant in human MT4 cells infected HIV1 3B
[11] = Selectivity index, ratio of CC50 for human MT4 cells to EC50 for reverse transcriptase K103N mutant in human MT4 cells infected HIV1 3B
[12] = Selectivity index, ratio of CC50 for human MT4 cells to EC50 for HIV1 RES056 reverse transcriptase K103N/Y181C double mutant infected in human MT4 cells
[13] = test system: Human immunodeficiency virus 1; experiment: Antiviral activity against wild type HIV1 3B harboring reverse transcriptase infected in human MT4 cells assessed as protection against virus induced cytotoxicity after 5 days by MTT assay; format: functional, cell-based; settings: Human immunodeficiency virus 1, 3B, MT4, 120 h
[14] = Fold resistance, ratio of EC50 for reverse transcriptase K103N mutant in human MT4 cells infected HIV1 3B to EC50 for wild type HIV1 3B harboring reverse transcriptase infected in human MT4 cells; format: functional; in short: as §1
[15] = Selectivity index, ratio of CC50 for human MT4 cells to EC50 for reverse transcriptase L100I mutant in human MT4 cells infected HIV1 3B
[16] = Cytotoxicity against human MT4 cells assessed as cell viability after 5 days by MTT assay; format: cell-based
[17] = Selectivity index, ratio of CC50 for human MT4 cells to EC50 for wild type HIV1 3B harboring reverse transcriptase infected in human MT4 cells
[18] = Fold resistance, ratio of EC50 for reverse transcriptase Y181C mutant in human MT4 cells infected HIV1 3B to EC50 for wild type HIV1 3B harboring reverse transcriptase infected in human MT4 cells; format: functional; in short: as §1
[19] = test system: Human immunodeficiency virus 2; experiment: Antiviral activity against HIV2 ROD harboring reverse transcriptase infected in human MT4 cells assessed as protection against virus induced cytotoxicity after 5 days by MTT assay; format: functional, cell-based; settings: Human immunodeficiency virus 2, ISOLATE ROD, MT4, 120 h
[20] = test system: Human immunodeficiency virus type 1 reverse transcriptase (Human immunodeficiency virus 1), Q72547 [K103N]; experiment: Potency index, ratio of EC50 for NVP to EC50 for test compound for reverse transcriptase K103N mutant in human MT4 cells infected HIV1 3B; format: cell-based
[21] = test system: Human immunodeficiency virus type 1 reverse transcriptase (Human immunodeficiency virus 1), Q72547 [K103N]; experiment: Potency index, ratio of EC50 for EFV to EC50 for test compound for reverse transcriptase K103N mutant in human MT4 cells infected HIV1 3B; format: cell-based
[22] = MRT(0 to infinity) in Sprague-Dawley rat at 2 mg/kg, iv by LC-MS analysis; format: ADME, organism-based; settings: in vivo
[23] = Cmax in Sprague-Dawley rat at 2 mg/kg, iv by LC-MS analysis; format: ADME, organism-based; set-up: dose 2 mg/kg, route intravenous; settings: in vivo
[24] = test system: Mus musculus; experiment: Toxicity in Kunming mouse assessed as increase in body weight at 2000 mg/kg, ig administered via gavage measure after 2 weeks; format: organism-based; settings: in vivo, po, 336 h
[25] = Apparent half life in Sprague-Dawley rat at 24 mg/kg, po by LC-MS analysis; format: ADME, organism-based; settings: in vivo, read-out: t1/2(app) (converted)
[26] = test system: Rattus norvegicus; experiment: VRT(0 to infinity) in Sprague-Dawley rat at 2 mg/kg, iv by LC-MS analysis; format: ADME, organism-based; settings: in vivo
[27] = AUC(0 to t) in Sprague-Dawley rat at 2 mg/kg, iv by LC-MS analysis; format: ADME, organism-based; settings: in vivo
[28] = Cmax in Sprague-Dawley rat at 24 mg/kg, po by LC-MS analysis; format: ADME, organism-based; set-up: dose 24 mg/kg, route oral; settings: in vivo
[29] = test system: Rattus norvegicus; experiment: VRT(0 to t) in Sprague-Dawley rat at 2 mg/kg, iv by LC-MS analysis; format: ADME, organism-based; settings: in vivo
[30] = Tmax in Sprague-Dawley rat at 24 mg/kg, po by LC-MS analysis; format: ADME, organism-based; settings: in vivo
[31] = test system: Rattus norvegicus; experiment: VRT(0 to t) in Sprague-Dawley rat at 24 mg/kg, po by LC-MS analysis; format: ADME, organism-based; settings: in vivo
[32] = test system: Rattus norvegicus; experiment: AUC(0 to infinity) in Sprague-Dawley rat at 24 mg/kg, po by LC-MS analysis; format: ADME, organism-based; set-up: dose 24 mg/kg, route oral, time infinity; settings: in vivo
[33] = MRT(0 to infinity) in Sprague-Dawley rat at 24 mg/kg, po by LC-MS analysis; format: ADME, organism-based; settings: in vivo
[34] = AUC(0 to t) in Sprague-Dawley rat at 24 mg/kg, po by LC-MS analysis; format: ADME, organism-based; settings: in vivo
[35] = MRT(0 to t) in Sprague-Dawley rat at 24 mg/kg, po by LC-MS analysis; format: ADME, organism-based; settings: in vivo
[36] = test system: Rattus norvegicus; experiment: VRT(0 to infinity) in Sprague-Dawley rat at 24 mg/kg, po by LC-MS analysis; format: ADME, organism-based; settings: in vivo
[37] = Apparent half life in Sprague-Dawley rat at 2 mg/kg, iv by LC-MS analysis; format: ADME, organism-based; settings: in vivo, read-out: t1/2(app) (converted)
[38] = AUC(0 to infinity) in Sprague-Dawley rat at 2 mg/kg, iv by LC-MS analysis; format: ADME, organism-based; set-up: dose 2 mg/kg, time infinity, route intravenous; settings: in vivo
[39] = test system: Rattus norvegicus; experiment: Apparent clearance during terminal phase in Sprague-Dawley rat at 2 mg/kg, iv by LC-MS analysis; format: ADME, organism-based; settings: in vivo
[40] = MRT(0 to t) in Sprague-Dawley rat at 2 mg/kg, iv by LC-MS analysis; format: ADME, organism-based; settings: in vivo
[41] = test system: Mus musculus; experiment: Toxicity in Kunming mouse assessed as mortality at 2000 mg/kg, ig administered via gavage measure after 2 weeks; format: organism-based; settings: in vivo, po, 336 h

| SMILES | Ratio EC50 [2] | Ratio EC50 [4] | Ratio EC50 [5] | IC50 [6] | Ratio EC50 [7] | Ratio EC50 [9] | EC50 [13] | Ratio EC50 [14] | CC50 at 120 h [16] | Ratio EC50 [18] | selectivity ratio ([1]; MT4 cells) | selectivity ratio ([3]; MT4 cells) | EC50 [19] | selectivity ratio ([8]; MT4 cells) | selectivity ratio ([10]; MT4 cells) | selectivity ratio ([11]; MT4 cells) | selectivity ratio ([12]; MT4 cells) | selectivity ratio ([15]; MT4 cells) | selectivity ratio ([17]; MT4 cells) | also measured |
| --- | --- | --- | --- | --- | --- | --- | --- | --- | --- | --- | --- | --- | --- | --- | --- | --- | --- | --- | --- | --- |
| Cc1cc(C#N)cc(C)c1Oc1nc(Nc2ccc(C#N)cc2)nc(N)c1Br [ETRAVIRINE] | 0.6 - 7.2 | 0.6 - 7.2 | 1.3 | 1000 nM | 4.2 | 0.6 - 7.2 | 4.07 nM | 0.6 - 7.2 | > 4590 nM | 0.6 - 7.2 |  |  |  |  |  |  |  |  |  | selectivity ratio [1]: 156; selectivity ratio [3]: > 224; selectivity ratio [8]: > 291; selectivity ratio [10]: > 318; selectivity ratio [11]: > 1950; selectivity ratio [12]: > 270; selectivity ratio [15]: > 853; selectivity ratio [17]: > 1130 |
| Cc1cc(C#N)cc(C)c1Oc1nc(NC2CCN(Cc3ccc(S(C)(=O)=O)cc3)CC2)nc2sccc12 |  |  |  |  |  |  | 3.56 nM |  | 1190 nM |  | 137 | 124 | > 1190 nM | 200 | 164 | 725 | 28 | 152 | 335 | Ratio EC50 [20]: 3370; Ratio EC50 [21]: 50 |
| Cc1cc(C#N)cc(C)c1Oc1nc(NC2CCN(Cc3ccc(S(N)(=O)=O)cc3)CC2F)nc2ccsc12 (stereo unspecified) | 1.4 - 6.5 | 1.4 - 6.5 | 1.4 - 6.5 |  | 1.4 - 6.5 | 1.4 - 6.5 | 5.69 nM | 1.4 - 6.5 | 5150 nM | 1.4 - 6.5 | 590 | 370 | > 5150 nM | 171 | 296 | 653 | 138 | 576 | 906 |  |
| Cc1cc(/C=C/C#N)cc(C)c1Oc1nc(NC2CCN(Cc3ccc(S(N)(=O)=O)cc3)CC2)nc2ccsc12 |  |  |  | 160 nM |  |  | 1.22 nM |  |  |  |  |  |  |  |  |  |  |  |  | MRT inf [22]: 1.69 h; Cmax [23]: 2220 ng/mL; Activity [24]: Non-Toxic; half-life [25]: 3.93 h; VRT [26]: 3.72 hr2; AUC(0-t) [27]: 1370 ng·h/mL; Cmax [28]: 553 ng/mL; VRT(t) [29]: 2.78 hr2; Tmax [30]: 1.7 h; VRT(t) [31]: 8.11 hr2; AUC [32]: 2692.2 ng·h/mL; MRT inf [33]: 5.54 h; AUC(0-t) [34]: 2320 ng·h/mL; MRT last [35]: 3.71 h; VRT [36]: 35.67 hr2; half-life [37]: 1.34 h; AUC(0-inf) [38]: 1390 ng·h/mL; CLz/F [39]: 0.242 mL/min/kg; MRT last [40]: 1.57 h; Activity [41]: Non-Toxic |
